# V1aR counter – agonists of human V1a receptor, primary screen, counter-screen for OXTR agonist project, fluorescence, CHO-V1R cells; Fluo-8 calcium fluorescence, agonist mode; 0% DMSO, 100% 3 nM vasopressin; activation, % at 3 µM; hit rate 0.25% among 320,000; AID 2797, 2010;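 active = activation above the mean activation of all tested compounds plus 3 SD, per screening run, cut at about 20% in these data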;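 note: signal is peak over basal fluorescence ratio across a 100 second FLIPR read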
# OXTR potentiate – human OXTR potentiators, primary screen, fluorescence, CHO-OTR cells, Fluo-8 calcium | hit rate 0.061% among 320,000 | Oxytocin receptor (Homo sapiens), P30559 | AID 2445, 2010 | activation, % at 3 µM | Fluo-8 calcium fluorescence, potentiator mode; 0% = oxytocin EC15, 100% = EC100;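 active = activation above that plate's cutoff, the mean activation of tested compounds plus 3 SD, cut at about 6.6% in these data, passing the limit was not always enough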
# Target sequence (P30559 whole entry, looked up): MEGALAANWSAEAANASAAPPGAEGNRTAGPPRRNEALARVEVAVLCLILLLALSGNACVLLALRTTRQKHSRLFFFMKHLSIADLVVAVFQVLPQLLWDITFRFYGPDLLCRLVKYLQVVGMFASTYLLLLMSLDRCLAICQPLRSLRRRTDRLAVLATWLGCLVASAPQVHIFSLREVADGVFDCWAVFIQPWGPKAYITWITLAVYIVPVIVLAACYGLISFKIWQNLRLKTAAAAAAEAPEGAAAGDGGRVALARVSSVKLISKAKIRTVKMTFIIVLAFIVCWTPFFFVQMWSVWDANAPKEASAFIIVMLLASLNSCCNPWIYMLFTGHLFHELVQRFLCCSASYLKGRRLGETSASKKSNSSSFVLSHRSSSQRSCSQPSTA
#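 test system = CHO-OTR cells, human receptor | compound = single-point 3.0 µM | schedule = 6 min compound pre-incubation at room temperature, 100 s kinetic read | signal = Fluo-8 no-wash calcium dye fluorescence, excitation 470-495 nm, emission 515-575 nm | repeats = single well per compound, singlicate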
# TAAR1 agonist – human TAAR1 agonists, primary screen, Fluo-8 calcium fluorescence, CHO RD-HGA16 cells; Trace amine-associated receptor 1 (Homo sapiens), Q96RJ0; vehicle wells 0%, saturating PEA agonist 100%; activation, % at 3 µM; hit rate 0.99% among 360,000;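 active = activation above the mean activation of all test compounds in the run plus 3 SD, cut at about 38% in these data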
# Target sequence (Q96RJ0 whole entry, looked up): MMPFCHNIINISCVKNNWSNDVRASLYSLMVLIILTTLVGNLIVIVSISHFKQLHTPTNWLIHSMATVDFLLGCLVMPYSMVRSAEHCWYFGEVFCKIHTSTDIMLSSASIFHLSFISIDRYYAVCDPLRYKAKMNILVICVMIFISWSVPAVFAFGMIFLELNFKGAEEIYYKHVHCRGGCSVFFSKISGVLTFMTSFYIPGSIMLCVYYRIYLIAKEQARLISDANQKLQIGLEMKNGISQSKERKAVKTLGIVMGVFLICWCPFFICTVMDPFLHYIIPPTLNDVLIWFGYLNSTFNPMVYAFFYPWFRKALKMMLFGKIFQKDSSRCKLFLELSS
#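 Test system: RD-HGA16 (CHO) cells co-expressing Gα16 and hTAAR1 | Doses: Single dose, 3 µM | Schedule: 17-24 h seeding, 75 min 37 °C dye, 30 min RT | Evaluation: % activation from peak over basal fluorescence ratio, DMSO-to-PEA scaled | Technique: Kinetic Fluo-8 calcium fluorescence | Benchmarks: Low control DMSO, high control PEA (EC100)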
# TAAR1 antagonist – human TAAR1 antagonists, primary screen, Fluo-8 calcium fluorescence, CHO RD-HGA16 cells. antagonist. inhibition, % at 3 µM. hit rate 1.5% among 360,000;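 active = inhibition above a per-plate cutoff, the mean inhibition of test compounds on that plate plus 3 SD, cut at about 49% in these data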
#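 Test system: hTAAR1-expressing CHO RD-HGA16 cells, Gα16-coupled; Probe or stimulus: EC80 β-phenethylamine stimulus; Compound dosing: single nominal final test compound concentration of 3 µM; Timing: 140 s kinetic read after compound, 140 s after agonist; Signal: Fluo-8 calcium-sensitive fluorescence; Measure: % inhibition of agonist calcium response; Controls: DMSO and EC80 PEA controls.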
# OXTR ag – human OXTR agonists, primary screen, fluorescence, CHO-OTR cells, Fluo-8 calcium; Oxytocin receptor (Homo sapiens), P30559; Fluo-8 calcium fluorescence; normalized: DMSO 0%, oxytocin 100%; activation, % at 3 µM; hit rate 0.32% among 320,000; AID 2435, 2010;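 active = activation above the mean of all tested compounds plus 3 SD, cutoff set per screening run, cut at about 20% in these data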;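 note: peak over basal fluorescence ratio from a 100 s FLIPR kinetic read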
# TAAR1 nonsel count – nonselective antagonists in TAAR1 counter-screen cells, counter-screen for hTAAR1 antagonist project, cell-based, fluorescence, calcium; counterscreen cell line, antagonist mode; shares compounds with TAAR1 antagonist; hit rate 77% among 2,400; inhibition, % at 3 µM; in the data active = inhibition above about 22%;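 note: CHO-Ga16 host cells stimulated with ATP at an EC80 level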
# TAAR1 antag conf – human TAAR1 antagonists, retest of hits, confirmation, cell-based, fluorescence. shares compounds with TAAR1 antagonist. TAAR1-expressing cells, fluorescence antagonist read-out. inhibition, % at 3 µM. hit rate 40% among 2,400; in the data active = inhibition above about 49%;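 note: CHO-Ga16 host cells challenged with agonist PEA near its EC80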
# Ga16 nonsel ag – calcium activation in Ga16-expressing cells, counter-screen for TAAR1 antagonist project, cell-based, fluorescence | shares compounds with TAAR1 antagonist | agonist counterscreen | activation, % at 3 µM | hit rate 18% among 2,400 | AID 651953, 2012; in the data active = activation above about 12%
# TAAR1 ag counter – TAAR1 activation by candidate antagonists – cell-based, fluorescence, counter-screen for TAAR1 antagonist project | AID 651955, 2012 | hit rate 2% among 2,400 | shares compounds with TAAR1 antagonist | hTAAR1 cell line, agonist mode | activation, % at 3 µM; in the data active = activation above about 37%;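 note: CHO cells stably expressing TAAR1 with calcium dye readout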
# Numbers stand for hits; n = inactive; x = no result given. In the library only some 2.3% were active in any assay of this set; here they are far more common.
SMILES,V1aR counter,OXTR potentiate,TAAR1 agonist,TAAR1 antagonist,OXTR ag,TAAR1 nonsel count,TAAR1 antag conf,Ga16 nonsel ag,TAAR1 ag counter
COc1ccc(CCNC(=O)c2ccc3c(c2)N(Cc2ccccc2)CCS3)cc1OC,n,n,n,80.1,n,39.5,61.6,n,n
CCOc1ccc(C(C(=O)NCC2CCCO2)N(CCc2cccc(C)c2)C(=O)c2snc(C(N)=O)c2N)cc1 (stereo unspecified),x,x,n,67,x,34,53,16,39
COc1ccnc(Oc2ccccc2)c1C(=O)N/C=N/OCc1ccccc1,n,n,n,n,n,x,x,x,x
COc1ccc(/C=C2/SC(=O)N(NS(=O)(=O)c3ccccc3)C2=S)cc1OC,n,n,n,63,n,29,n,n,n
COc1ccc(CCNC(=O)c2cc(-c3ccccc3)c(N3CCOCC3)s2)cc1OC,n,n,n,66.5,n,24.9,n,n,n
O=C(CCC(=O)c1cccs1)NCCc1ccc(F)cc1,n,n,n,66.4,n,n,80.2,n,53.7
Cc1ccccc1-c1nnc(SCC(=O)NC2CCCC2)n1C,n,n,n,n,n,x,x,x,x
CC(=O)OC1CC2(C)C(CCC2(O)C(C)=O)C2CCC3C(Cl)C(=O)CCC3(C)C12 (stereo unspecified),x,x,n,n,x,x,x,x,x
FC(F)Oc1ccc(-c2csc(=Nc3cccnc3)n2CC2CCCO2)cc1 (stereo unspecified),n,n,n,57,n,37,n,n,n
COc1cc2c(-c3ccccc3)c(C)oc2cc1/C=N/NC(N)=S,n,n,n,103,n,n,n,n,n
Cc1cc(NC(=O)CCc2c[nH]c3ccccc23)ccc1Nc1cccnc1,x,x,n,n,x,x,x,x,x
CC(=O)N1CCN(C(=O)c2ccc3c(c2)OCCO3)CC1,n,n,n,n,n,x,x,x,x
O=C1c2cccc(OCC(=O)N3CCCc4ccccc43)c2CCN1Cc1ccc(Br)cc1,n,n,n,71,n,40,51,n,n
COc1ccc(NC(=O)c2cccc(N3C(=O)C4C5C=CC(C6CC56)C4C3=O)c2)cc1 (stereo unspecified),n,n,n,63,n,35,54,13,n
CCN(CC)c1ncnc2c1cnn2Cc1ccc(Cl)cc1,n,n,n,54,n,27,n,n,n
COc1cccc(NC(=O)c2cc(CN3C(=O)c4ccccc4C3=O)ccc2OC)c1,n,n,n,n,n,x,x,x,x
O=C(c1cccs1)c1c[nH]cc1-c1ccccc1,n,n,n,n,n,x,x,x,x
O=C(COc1ccc2ccc(=O)oc2c1)NCCc1c[nH]c2ccc(F)cc12,n,n,n,n,n,x,x,x,x
CCOC(=O)c1cnc2ccc(C)cc2c1Nc1ccc(N2CCOCC2)cc1,n,n,n,61,n,30,58,13,n
COc1ccc(/C=N/NC(=O)c2nc(-c3ccccc3)cc(-c3ccccc3)n2)cc1,n,n,n,56,n,25,n,n,n
CN(C)CCNC(=O)c1ccc(CS(=O)(=O)c2c(Cl)cccc2Cl)o1,n,n,n,n,n,x,x,x,x
CN(C)c1ccc(C(C(=O)NCC2CCCO2)N(Cc2ccco2)C(=O)c2snc(C(N)=O)c2N)cc1 (stereo unspecified),n,n,n,67,n,34,52,n,n
CNc1nc(-c2cccc(C(=O)N(C)C)c2)cn2ccnc12,x,x,n,n,x,x,x,x,x
CCc1noc(C)c1C(=O)Nc1nc(-c2ccc(NC(C)=O)cc2)cs1,n,n,n,70,n,29,n,22,n
COc1cccc(N2C(=O)C3ON(c4ccccc4)C(c4cccs4)C3C2=O)c1 (stereo unspecified),n,n,n,54,n,24,n,n,n
SMILES,V1aR counter,OXTR potentiate,TAAR1 agonist,TAAR1 antagonist,OXTR ag,TAAR1 nonsel count,TAAR1 antag conf,Ga16 nonsel ag,TAAR1 ag counter
CCCc1cc2c(O)ccc(O)c2c(=O)o1,x,x,n,n,x,x,x,x,x
CC(OC(=O)c1cccc(-n2cnnn2)c1)C(=O)Nc1ccc(F)cc1Cl (stereo unspecified),n,n,n,n,n,x,x,x,x
CCC(=O)Nc1cccc(NC(=O)CSc2nnnn2Cc2ccccc2)c1,n,n,n,n,n,x,x,x,x
COc1cc(C(C)=O)ccc1OCC(=O)Nc1ccccc1N1CCCCC1,n,n,n,55,n,n,n,n,n
CC(NCc1cccc(OCc2ccccc2)c1)C(O)c1ccccc1 (stereo unspecified),n,n,n,n,n,x,x,x,x
OC(c1ccccc1)(c1ccccc1)C1CCN(CCCOc2ccc(-c3ccc(F)cc3F)cc2)CC1,x,x,n,52,x,42,n,18,n
Cc1cc(NS(=O)(=O)c2ccc(NC(=S)NC(=O)c3ccccc3)cc2)no1,n,n,n,n,n,x,x,x,x
COC(=O)c1ccc(OC)c(CN2CCCN(Cc3ccc(F)cc3)S2(=O)=O)c1,n,n,n,n,n,x,x,x,x
COc1ccccc1N1CCN(C(=O)c2ccc(-c3nc4ccccc4s3)o2)CC1,n,n,n,54.3,n,22.0,n,n,n
COc1ccc(OCCSc2nc3ccccc3n2CC(=O)O)cc1,n,n,n,n,n,x,x,x,x
COc1ccccc1-c1ccc(OCCCN2CCC(C(O)(c3ccccc3)c3ccccc3)CC2)cc1,x,x,n,56,x,42,59,15,n
COc1cc(/C=C/c2nc(-c3ccccc3O)n[nH]2)cc(OC)c1OC,n,n,n,72,n,22,51,n,n
O=C(/C=C/c1ccc(Cl)cc1Cl)NC(=S)Nc1ccc(CN2CCOCC2)cc1,n,n,n,n,n,x,x,x,x
CSc1ccc(CCNC(=O)c2cc(C)nn2-c2ccccc2)cc1,n,n,n,n,n,x,x,x,x
C[C@H]1[C@@H](c2ccccc2)Oc2ccc(Cl)cc2S(=O)(=O)N1Cc1cccc(Cl)c1,x,x,n,n,x,x,x,x,x

# Screening results from PubChem.
